Data reported in ChEMBL document CHEMBL1148789, “Synthesis and biological activities of new checkpoint kinase 1 inhibitors structurally related to granulatimide” (J Med Chem, 2007).
Activity calls are given as the source filed them. No cut-off for these calls is given here.

Experiments:
Homo sapiens [1] = species: Homo sapiens; assay: Residual activity of CDK1/cyclin B at 1 uM
[2] = biological target: MAP kinase-activated protein kinase 2 (Homo sapiens) (UniProt P49137); assay: Residual activity of MAPKAPK2 at 1 uM
[3] = biological target: T1, Proto-oncogene tyrosine-protein kinase Src (Homo sapiens, UniProt P12931); assay: Inhibition of Src at 10 uM
Summary of the method: (§1)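 Started by adding cosubstrate (40 µM ATP stock with [33P]γ-ATP); 20 min at 30 °C. Stopped with 0.85% orthophosphoric acid, filtered on phosphocellulose, washed, then scintillation counted. Percent inhibition at 10 µM; IC50 reported.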

[4] = biological target: Glycogen synthase kinase-3 beta (Homo sapiens) (UniProt P49841); assay: Inhibition of GSK3-beta at 1 uM; values are per cent of control
HT-29 = assay: Antiproliferative activity against human HT29 cells […] by microculture tetrazolium assay; format: functional, cell-based
Summary of the method: (§2)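 Human HCT116, human HT29 and murine L1210 tumour cells grown in RPMI 1640 with 10% fetal calf serum, 2 mM L-glutamine, penicillin/streptomycin and 10 mM HEPES pH 7.4. Compounds were taken from 10^-2 M DMSO stocks, diluted 1/100 in RPMI, and cells were exposed continuously to graded concentrations for four doubling times. MTT was added for 4 h at 37 °C and the formazan dissolved in DMSO. IC50 is the concentration lowering optical density 50% versus untreated cells.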

L1210 = assay: Antiproliferative activity against mouse L1210 cells after four doubling times by microculture tetrazolium assay
[5] = biological target: Ribosomal protein S6 kinase beta-1 (Homo sapiens) (UniProt P23443); assay: Residual activity of p70S6K at 1 uM
[6] = biological target: T2, Serine/threonine-protein kinase Chk1 (Homo sapiens, UniProt O14757); assay: Inhibition of human Chk1 expressed in Sf9 cells
T2 sequence (O14757 whole entry): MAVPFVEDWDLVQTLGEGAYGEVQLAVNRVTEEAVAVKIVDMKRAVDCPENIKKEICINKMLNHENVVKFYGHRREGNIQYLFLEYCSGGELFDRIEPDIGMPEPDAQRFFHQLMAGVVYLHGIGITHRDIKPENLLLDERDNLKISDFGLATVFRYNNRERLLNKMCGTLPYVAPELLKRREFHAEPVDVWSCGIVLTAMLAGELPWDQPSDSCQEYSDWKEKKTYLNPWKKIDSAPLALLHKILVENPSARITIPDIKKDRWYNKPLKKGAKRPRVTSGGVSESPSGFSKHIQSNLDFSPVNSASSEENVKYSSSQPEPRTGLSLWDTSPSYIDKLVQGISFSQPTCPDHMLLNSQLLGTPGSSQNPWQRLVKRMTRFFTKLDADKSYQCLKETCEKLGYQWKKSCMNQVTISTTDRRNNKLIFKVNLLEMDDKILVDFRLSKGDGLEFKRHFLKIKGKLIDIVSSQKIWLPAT
Summary of the method: (§3)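 Full-length human Chk1 with an N-terminal GST tag, purified from baculovirus-infected Sf9 cells or purchased. Stopped with orthophosphoric acid and captured on phosphocellulose filters for scintillation counting. Percent inhibition at 10 µM; IC50 from 12 concentrations over 6 logs, duplicate points averaged.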

HCT-116 = assay: Antiproliferative activity against human HCT116 cells […] by microculture tetrazolium assay; format: functional, cell-based
Summary of the method: as §2

Homo sapiens [7] = species: Homo sapiens; assay: Inhibition of CDK2/cyclin A at 1 uM; values are per cent of control
[8] = biological target: Dual specificity mitogen-activated protein kinase kinase 1 (Homo sapiens) (UniProt Q02750); assay: Residual activity of MEK1 at 1 uM
[9] = biological target: Mitogen-activated protein kinase 1 (Homo sapiens) (UniProt P28482); assay: Inhibition of MAPK1 at 1 uM; values are per cent of control
[10] = biological target: Casein kinase II subunit alpha (Homo sapiens) (UniProt P68400); assay: Residual activity of CK2 at 1 uM
[11] = biological target: T3, Serine/threonine-protein kinase Chk1 (Homo sapiens) (UniProt O14757); assay: Inhibition of human Chk1 expressed in Sf9 cells at 10 uM
T3 sequence (whole entry): T2 sequence (O14757 whole entry)
Summary of the method: as §3

Homo sapiens [12] = species: Homo sapiens; assay: Residual activity of PKA at 1 uM
Homo sapiens [13] = species: Homo sapiens; assay: Residual activity of CaMKII at 1 uM
[14] = biological target: CDK9/cyclin T1 (Homo sapiens) (UniProt O60563+P50750); assay: Inhibition of CDK9/cyclin T1 at 1 uM; values are per cent of control
[15] = biological target: T3, Serine/threonine-protein kinase Chk1 (Homo sapiens); assay: Residual activity of Chk1 at 1 uM
[16] = biological target: Casein kinase I isoform delta (Homo sapiens) (UniProt P48730); assay: Inhibition of CK1delta at 1 uM; values are per cent of control
[17] = biological target: RAC-alpha serine/threonine-protein kinase (Homo sapiens) (UniProt P31749); assay: Inhibition of PKBalpha at 1 uM; values are per cent of control
Homo sapiens [18] = species: Homo sapiens; assay: Residual activity of CDK7/cyclin H at 1 uM
[19] = biological target: Glycogen synthase kinase-3 alpha (Homo sapiens) (UniProt P49840); assay: Inhibition of GSK3-alpha at 1 uM; values are per cent of control
[20] = biological target: RAF proto-oncogene serine/threonine-protein kinase (Homo sapiens) (UniProt P04049); assay: Residual activity of cRAF at 1 uM
[21] = biological target: Cyclin-dependent kinase 5/CDK5 activator 1 (Homo sapiens) (UniProt Q00535+Q15078); assay: Residual activity of CDK5/p25 at 1 uM
[22] = biological target: Protein kinase C alpha type (Homo sapiens) (UniProt P17252); assay: Inhibition of PKCalpha at 1 uM; values are per cent of control
[23] = biological target: T1, Proto-oncogene tyrosine-protein kinase Src; assay: Inhibition of Src
Summary of the method: as §1

T1 sequence (P12931 2-536 limits assumed): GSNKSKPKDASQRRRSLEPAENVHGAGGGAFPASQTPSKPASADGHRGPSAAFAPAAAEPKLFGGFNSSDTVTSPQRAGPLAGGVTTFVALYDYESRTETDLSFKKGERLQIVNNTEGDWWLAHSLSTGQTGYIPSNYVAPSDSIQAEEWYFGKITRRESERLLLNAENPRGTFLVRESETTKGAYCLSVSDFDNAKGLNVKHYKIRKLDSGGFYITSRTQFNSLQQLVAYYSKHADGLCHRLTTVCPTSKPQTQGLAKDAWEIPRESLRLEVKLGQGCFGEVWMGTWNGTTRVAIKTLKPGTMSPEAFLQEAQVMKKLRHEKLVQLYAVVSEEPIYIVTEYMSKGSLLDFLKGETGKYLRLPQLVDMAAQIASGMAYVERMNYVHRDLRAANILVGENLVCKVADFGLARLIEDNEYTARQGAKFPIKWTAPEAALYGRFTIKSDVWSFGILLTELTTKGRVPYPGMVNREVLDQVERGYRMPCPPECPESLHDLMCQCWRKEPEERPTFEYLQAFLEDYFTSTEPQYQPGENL
Chain of Glycogen synthase kinase-3 beta (Homo sapiens) (P49841 whole entry, looked up): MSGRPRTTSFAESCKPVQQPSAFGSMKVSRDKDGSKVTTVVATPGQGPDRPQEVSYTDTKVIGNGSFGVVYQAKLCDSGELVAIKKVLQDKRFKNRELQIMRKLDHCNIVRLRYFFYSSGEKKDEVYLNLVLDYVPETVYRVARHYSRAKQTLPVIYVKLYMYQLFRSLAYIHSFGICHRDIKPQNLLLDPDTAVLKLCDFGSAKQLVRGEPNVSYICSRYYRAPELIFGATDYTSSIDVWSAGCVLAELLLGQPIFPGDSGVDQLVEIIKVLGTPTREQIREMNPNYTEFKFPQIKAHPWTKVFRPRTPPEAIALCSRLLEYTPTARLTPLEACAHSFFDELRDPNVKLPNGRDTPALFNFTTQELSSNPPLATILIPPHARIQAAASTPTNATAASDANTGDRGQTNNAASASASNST
Chain of Mitogen-activated protein kinase 1 (Homo sapiens) (P28482 whole entry): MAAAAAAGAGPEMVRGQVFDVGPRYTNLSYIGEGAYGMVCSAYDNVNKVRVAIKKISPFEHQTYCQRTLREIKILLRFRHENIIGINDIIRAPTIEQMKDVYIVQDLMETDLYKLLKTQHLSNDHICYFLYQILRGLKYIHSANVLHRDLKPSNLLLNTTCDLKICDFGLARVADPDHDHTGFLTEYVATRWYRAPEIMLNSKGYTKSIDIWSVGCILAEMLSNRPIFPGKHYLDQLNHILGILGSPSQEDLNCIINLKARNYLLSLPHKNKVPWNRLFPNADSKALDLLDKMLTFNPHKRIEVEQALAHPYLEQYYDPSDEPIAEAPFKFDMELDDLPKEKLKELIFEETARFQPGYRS
Chain of RAC-alpha serine/threonine-protein kinase (Homo sapiens) (P31749 whole entry): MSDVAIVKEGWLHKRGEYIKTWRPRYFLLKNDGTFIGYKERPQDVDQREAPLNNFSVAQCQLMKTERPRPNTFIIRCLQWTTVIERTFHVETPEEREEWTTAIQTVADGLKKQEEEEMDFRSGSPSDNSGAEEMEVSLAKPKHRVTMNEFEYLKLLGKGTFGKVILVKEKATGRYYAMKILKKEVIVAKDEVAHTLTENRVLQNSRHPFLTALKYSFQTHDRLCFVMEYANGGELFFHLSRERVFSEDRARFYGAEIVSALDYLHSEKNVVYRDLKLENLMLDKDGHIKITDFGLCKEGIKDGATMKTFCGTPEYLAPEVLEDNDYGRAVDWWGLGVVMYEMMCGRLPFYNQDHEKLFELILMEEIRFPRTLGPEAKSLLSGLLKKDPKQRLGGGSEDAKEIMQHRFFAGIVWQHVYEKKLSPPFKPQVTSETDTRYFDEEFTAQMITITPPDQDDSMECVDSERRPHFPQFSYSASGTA
Chain of Casein kinase II subunit alpha (Homo sapiens) (P68400 whole entry, looked up): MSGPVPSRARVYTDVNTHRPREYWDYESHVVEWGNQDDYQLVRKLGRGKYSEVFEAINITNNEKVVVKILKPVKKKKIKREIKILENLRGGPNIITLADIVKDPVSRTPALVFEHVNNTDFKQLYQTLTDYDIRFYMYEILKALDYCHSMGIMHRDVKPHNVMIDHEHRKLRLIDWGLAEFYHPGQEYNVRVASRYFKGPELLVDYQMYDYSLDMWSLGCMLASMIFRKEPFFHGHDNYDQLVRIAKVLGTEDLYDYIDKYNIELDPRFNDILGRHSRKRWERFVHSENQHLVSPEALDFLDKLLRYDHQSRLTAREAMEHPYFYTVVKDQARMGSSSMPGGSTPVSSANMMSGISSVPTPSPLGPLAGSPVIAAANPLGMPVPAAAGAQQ
Chain of Cyclin-dependent kinase 5/CDK5 activator 1 (Homo sapiens) (Q00535 whole entry): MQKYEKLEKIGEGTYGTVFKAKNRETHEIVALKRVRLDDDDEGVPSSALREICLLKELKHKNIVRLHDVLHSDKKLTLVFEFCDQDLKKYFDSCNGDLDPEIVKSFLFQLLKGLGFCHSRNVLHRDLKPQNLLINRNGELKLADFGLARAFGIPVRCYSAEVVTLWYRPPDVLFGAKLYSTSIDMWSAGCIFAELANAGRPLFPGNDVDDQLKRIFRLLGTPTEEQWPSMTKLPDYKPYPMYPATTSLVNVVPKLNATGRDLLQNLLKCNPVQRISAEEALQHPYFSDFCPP
Chain of Cyclin-dependent kinase 5/CDK5 activator 1 (Homo sapiens) (Q15078 99-307 partner limits assumed): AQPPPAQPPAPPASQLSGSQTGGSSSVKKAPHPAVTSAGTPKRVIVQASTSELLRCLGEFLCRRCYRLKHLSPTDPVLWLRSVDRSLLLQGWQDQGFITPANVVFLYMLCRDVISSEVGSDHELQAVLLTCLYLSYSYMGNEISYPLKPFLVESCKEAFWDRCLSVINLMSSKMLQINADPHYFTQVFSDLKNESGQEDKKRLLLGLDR
Chain of RAF proto-oncogene serine/threonine-protein kinase (Homo sapiens) (P04049 whole entry): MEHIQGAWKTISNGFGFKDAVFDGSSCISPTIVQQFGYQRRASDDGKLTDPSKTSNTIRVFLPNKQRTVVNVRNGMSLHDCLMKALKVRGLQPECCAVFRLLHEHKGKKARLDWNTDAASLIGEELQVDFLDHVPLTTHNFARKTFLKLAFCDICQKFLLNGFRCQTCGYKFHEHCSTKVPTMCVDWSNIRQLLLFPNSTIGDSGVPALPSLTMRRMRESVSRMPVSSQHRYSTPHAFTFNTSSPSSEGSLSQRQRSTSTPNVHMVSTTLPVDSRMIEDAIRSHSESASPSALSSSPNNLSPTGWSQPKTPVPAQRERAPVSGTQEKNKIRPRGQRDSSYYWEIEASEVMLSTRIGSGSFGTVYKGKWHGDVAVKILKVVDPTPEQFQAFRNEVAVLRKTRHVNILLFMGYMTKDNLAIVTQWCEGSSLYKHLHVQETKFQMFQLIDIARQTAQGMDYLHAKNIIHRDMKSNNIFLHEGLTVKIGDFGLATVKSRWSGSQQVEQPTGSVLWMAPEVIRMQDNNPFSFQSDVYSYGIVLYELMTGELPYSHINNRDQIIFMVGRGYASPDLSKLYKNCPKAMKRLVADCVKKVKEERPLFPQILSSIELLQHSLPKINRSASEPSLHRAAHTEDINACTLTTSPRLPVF
Chain of MAP kinase-activated protein kinase 2 (Homo sapiens) (P49137 whole entry, looked up): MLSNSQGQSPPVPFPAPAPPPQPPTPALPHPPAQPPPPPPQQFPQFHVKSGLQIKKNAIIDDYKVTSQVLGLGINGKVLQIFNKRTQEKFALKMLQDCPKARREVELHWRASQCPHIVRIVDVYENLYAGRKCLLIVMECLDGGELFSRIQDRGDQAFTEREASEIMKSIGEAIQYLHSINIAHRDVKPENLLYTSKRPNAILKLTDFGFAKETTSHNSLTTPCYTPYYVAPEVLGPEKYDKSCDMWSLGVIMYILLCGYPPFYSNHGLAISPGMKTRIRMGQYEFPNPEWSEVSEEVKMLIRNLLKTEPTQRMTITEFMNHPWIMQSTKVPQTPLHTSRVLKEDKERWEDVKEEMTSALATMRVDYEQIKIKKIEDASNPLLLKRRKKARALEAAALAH
Chain of Glycogen synthase kinase-3 alpha (Homo sapiens) (P49840 2-483 limits assumed): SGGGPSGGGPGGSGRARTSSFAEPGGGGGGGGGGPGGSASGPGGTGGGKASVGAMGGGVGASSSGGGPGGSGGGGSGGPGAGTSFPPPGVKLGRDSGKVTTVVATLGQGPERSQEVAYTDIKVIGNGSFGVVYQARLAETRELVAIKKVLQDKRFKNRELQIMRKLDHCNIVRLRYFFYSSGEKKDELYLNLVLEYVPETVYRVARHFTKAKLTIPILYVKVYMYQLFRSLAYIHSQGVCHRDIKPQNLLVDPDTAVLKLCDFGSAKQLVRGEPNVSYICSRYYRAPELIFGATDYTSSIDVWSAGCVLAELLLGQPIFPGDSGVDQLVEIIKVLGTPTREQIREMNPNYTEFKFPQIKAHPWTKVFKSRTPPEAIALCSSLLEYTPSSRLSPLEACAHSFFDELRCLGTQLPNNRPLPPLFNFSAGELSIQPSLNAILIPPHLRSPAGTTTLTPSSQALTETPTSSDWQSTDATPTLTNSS

| Structure (SMILES) | inhibition [3] | IC50 (HT-29) | IC50 [6] | IC50 (HCT-116) | inhibition [11] | other results |
| --- | --- | --- | --- | --- | --- | --- |
| O=C1NC(=O)c2c1c1c(O)ccc(O)c1c1[nH]c3ccc(O)cc3c21 | 83.5% | 26.4 µM | 0.023 µM | 2.7 µM | 94% | IC50 (L1210): 1.4 µM; IC50 [23]: 5.4 µM |
| O=c1[nH]c(=O)c2c1c1[nH]c3ccccc3c1c1c(=O)[nH]c(=O)c21 [BIS-IMIDE A] | – | – | 0.02 µM | – | 94.4% | Activity [3]: inactive |
| O=C1NC(=O)c2c1c1c(O)ccc(OS(=O)(=O)O)c1c1[nH]c3ccccc3c21 | – | 46 µM | 1.79 µM | > 50 µM | 62% | – |
| Cc1ccc2[nH]c3c4c(=O)ccc(=O)c4c4c(=O)[nH]c(=O)c4c3c2c1 | 52.5% | 20.6 µM | 0.107 µM | 0.7 µM | 86% | – |
| O=C1NC(=O)c2c1c1[nH]cnc1c1[nH]c3ccccc3c21 [GRANULATIMIDE] | 58% | – | 0.081 µM | – | – | IC50 [23]: 0.35 µM |
| Cc1ccc2[nH]c3c4c(O)ccc(O)c4c4c(c3c2c1)C(=O)NC4=O | – | 3.8 µM | 0.161 µM | 1.6 µM | 99% | residual activity (Homo sapiens [1]): 86%; residual activity [2]: 57%; residual activity [4]: 60%; residual activity [5]: 42%; residual activity (Homo sapiens [7]): 69%; residual activity [8]: 96%; residual activity [9]: 95%; residual activity [10]: 108%; residual activity (Homo sapiens [12]): 117%; residual activity (Homo sapiens [13]): 34%; residual activity [14]: 117%; residual activity [15]: 12%; residual activity [16]: 100%; residual activity [17]: 87%; residual activity (Homo sapiens [18]): 90%; residual activity [19]: 32%; residual activity [20]: 93%; residual activity [21]: 28%; residual activity [22]: 102% |
| O=C1NC(=O)c2c1c1c(O)ccc(O)c1c1[nH]c3ccccc3c21 | 2.5% | – | 0.311 µM | – | 96% | – |
| Cc1ccc2[nH]c3c4c(OS(=O)(=O)O)ccc(O)c4c4c(c3c2c1)C(=O)NC4=O | – | 50 µM | 0.893 µM | > 40 µM | 70% | – |

Continued, in another order:

| inhibition [3] | IC50 (HT-29) | IC50 [6] | IC50 (HCT-116) | inhibition [11] | Structure (SMILES) | other results |
| --- | --- | --- | --- | --- | --- | --- |
| 63% | 50.6 µM | 0.027 µM | 15.4 µM | 95% | O=c1ccc(=O)c2c1c1[nH]c3ccc(O)cc3c1c1c(=O)[nH]c(=O)c21 | residual activity (Homo sapiens [1]): 85%; residual activity [2]: 73%; residual activity [4]: 19%; IC50 (L1210): 8.4 µM; residual activity [5]: 27%; residual activity (Homo sapiens [7]): 62%; residual activity [8]: 98%; residual activity [9]: 77%; residual activity [10]: 92%; residual activity (Homo sapiens [12]): 103%; residual activity (Homo sapiens [13]): 40%; residual activity [14]: 61%; residual activity [15]: 22%; residual activity [16]: 16%; residual activity [17]: 87%; residual activity (Homo sapiens [18]): 87%; residual activity [19]: 3%; residual activity [20]: 102%; residual activity [21]: 33%; residual activity [22]: 66% |
| – | 16.1 µM | 0.043 µM | 9.7 µM | 72% | O=C1CCc2c1c1c(c3c2[nH]c2ccccc23)C(=O)NC1=O | Activity [3]: inactive; IC50 (L1210): 58.4 µM |
| 8.5% | 15.5 µM | – | 1.1 µM | 15.3% | O=C1NC(=O)c2c1c1c(c3[nH]c4ccccc4c23)C(=O)CCC1 | – |
| 35% | 46.4 µM | 0.904 µM | 17.5 µM | 93% | O=C1NC(=O)c2c1c1c(O)cccc1c1[nH]c3ccccc3c21 | – |
| – | – | 0.269 µM | – | 86% | O=c1ccc(=O)c2c1c1[nH]c3ccccc3c1c1c(=O)[nH]c(=O)c21 | – |
| – | 7.28 µM | 3.7 µM | 8.76 µM | 66% | CC(C)(C)C(=O)Oc1ccc(O)c2c3c(c4c5ccccc5[nH]c4c12)C(=O)NC3=O | – |
